Source: ChEMBL document CHEMBL4138193, “Novel indole and triazole based hybrid molecules exhibit potent anti-adipogenic and antidyslipidemic activity by activating Wnt3a/β-catenin pathway” (Eur J Med Chem, 2018)
Calls of active or inactive are those of the source. No cut-off for these calls is given here.

Columns and labels:
Syrian golden hamster [1] = assay: Anti-adipogenic activity in high fat diet-induced dyslipidemia Syrian Golden hamster model assessed as increase in beta-catenin levels in eWAT at 100 mg/kg, po administered for 1 week by Western blot analysis; format: functional, organism-based; conditions: Mesocricetus auratus
Summary of the method: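 Male Syrian golden hamsters (8–10 wk, 100–120 g) fed 45% kcal HFD for 4 days, then dosed orally at 100 mg/kg in 0.5% NaCMC for one week, n=4 per group. Fenofibrate 100 mg/kg p.o. used as positive control. Epididymal WAT proteins Western blotted, three independent experiments.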

3T3-L1 [2] = assay: Upregulation of wnt3a protein expression in mouse 3T3L1 cells at 20 uM after 16 to 24 hrs by Western blot analysis; format: functional, cell-based
Summary of the method: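 3T3-L1 cells given MDI with or without 20 µM; protein harvested at 16 and 24 hr. Lysates in ice-cold buffer with protease and phosphatase inhibitors were BCA-quantified, run on 8–12% SDS-PAGE, transferred to nitrocellulose and probed overnight at 4 °C. Detection by chemiluminescence, normalized to β-actin; three independent experiments.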

3T3-L1 [3] = assay: Induction of Wnt5a mRNA expression in mouse 3T3L1 cells at 20 uM by qRT-PCR analysis; format: functional, cell-based
Summary of the method: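 3T3-L1 cells induced with MDI differentiation medium with or without 20 µM. RNA isolated with TRIzol and 500 ng reverse-transcribed to cDNA for real-time PCR. n=3 with triplicates, mean ± SD; one-way ANOVA with Bonferroni post-test.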

Syrian golden hamster [4] = assay: Anti-dyslipidemic activity in high fat diet-induced dyslipidemia Syrian Golden hamster model assessed as reduction in serum LDL levels at 100 mg/kg, po administered for 1 week followed by overnight fasting post last dose by clinical bio-analyzer analysis; format: functional, organism-based; conditions: Mesocricetus auratus
Summary of the method: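 Male Syrian golden hamsters (8–10 wk, 100–120 g), 4 per group, given 45% kcal HFD for 4 days, then 100 mg/kg p.o. in 0.5% NaCMC daily for one week alongside HFD. Blood taken from retro-orbital plexus after overnight fast. TG, HDL, LDL, ALT, AST measured on a clinical bio-analyzer and NEFA by kit. Mean ± SEM, one-way ANOVA with Bonferroni.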

Mus musculus = species on record: Mus musculus; assay: Activation of Wnt3a/beta-catenin in differentiated mouse 3T3L1 cells assessed as down-regulation of PPARgamma protein expression at 20 uM after 16 to 24 hrs by Western blot analysis
Summary of the method: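 3T3-L1 preadipocytes grown to confluence in high-glucose DMEM/10% FBS, then given differentiation media (0.5 mM IBMX, 5 µg/ml insulin, 250 nM dexamethasone) with or without 20 µM compound. Protein isolated at set time points, lysed with protease/phosphatase inhibitors, BCA-quantified, resolved by 8–12% SDS-PAGE, immunoblotted with ECL detection. β-actin loading control, densitometry normalized to actin, n=3.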

- Activity (Mus musculus): Active
Compound: Cc1ccc(S(=O)(=O)N(Cc2cn(Cc3cccc(F)c3F)nn2)Cc2cn(S(=O)(=O)c3ccc(C)cc3)c3ccccc23)cc1
- Activity (Syrian golden hamster [1]): Active
- Activity (3T3-L1 [2]): Active
- Activity (3T3-L1 [3]): inactive
- Activity (Syrian golden hamster [4]): Active
